Several values for one entry are separate records, joined by “and”; a condition that tells them apart may be missing. Identical values can stand only once.
Columns and labels:
[1] = test system: patients with advanced malignancies; experiment: Phase 1 trial: safety and tolerability; format: in vivo, human; details: for DLT: cycle 1; for Patients with any TRAE / TRAE Anemia / TRAE Blood bilirubin increased/hyperbilirubinemia / TRAE Diarrhea / TRAE Fatigue / TRAE Nausea / TRAE Rash (rash, rash macular, rash maculo-popular) / TRAE Thrombocytopenia /platelet count decrease: n = 40
How it was run: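 Monitoring covered AEs graded by NCI-CTCAE v4.03, SAEs, laboratory values, clinical examinations, vital signs, ECOG status, ophthalmology and ECG. DLTs were assessed over cycle 1 (28 days) of oral single-agent dosing (50–400 mg QD, 200 mg BID). Escalation used a two-parameter BLRM with EWOC: reference 650 mg total daily dose, target DLT interval [0.16, 0.33], <25% chance of excessive toxicity, increments ≤100%.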

[2] = test system: advanced solid tumors with homozygous deletion of CDKN2A/MTAP and/or loss of MTAP protein; experiment: Phase 1 trial: antitumor activity by RECIST v1.1, treatment duration; format: in vivo, human
How it was run: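 Adults with advanced solid tumour or lymphoma (homozygous CDKN2A and/or MTAP deletion by local FISH or sequencing, and/or central MTAP IHC with ≤20% positive tumour cells) took test compound orally on an empty stomach. Dosing was 50–400 mg QD or 200 mg BID: a single dose on C0D-3, then daily from C1D1 in 28-day cycles until progression or toxicity. Local investigators scored response by RECIST v1.1 (Lugano for lymphoma).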

[3] = Plasma pharmacokinetics of AG-270/S095033; format: in vivo, human
SAM = experiment: Plasma SAM concentration; format: in vivo, human
How it was run: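 Plasma SAM was quantified by LC-MS/MS. Baseline blood was drawn twice at screening and before the single oral dose on C0D-3. At steady state (C1D15) sampling was pre-dose and 0.5, 1, 2, 3, 4, 6, 8 and 24 h post-dose, with daily oral dosing at 50–400 mg QD or 200 mg BID. The read-out was percent change from baseline.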

methionine = experiment: Plasma methionine concentration; format: in vivo, human; details: steady state (C1D15)
SDMA residues = experiment: SDMA by IHC; format: in vivo, human; details: NSCLC patient, 50 mg QD
How it was run: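 Paired core-needle biopsies (archival or fresh) were taken at screening/baseline and at the end of cycle 1. Tissue was fixed in 10% […] buffered formalin and paraffin-embedded. H&E confirmed tumour content, and SDMA in tumour cells was scored by IHC as an H-score. Paired comparison used a two-sided Wilcoxon matched-pairs test.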

mouse = mouse GLP toxicology study, non-tolerated doses; cited from earlier work
[4] = test system: MTAP-deleted cancer cell lines; details: multiple MTAP-deleted cancer cell lines; cited from earlier work
MTAP-null tumors = details: cited from earlier work
UGT1A1 = details: known potential; cited from earlier work
OATP1B1 = details: known potential; cited from earlier work
[5] = test system: MTAP-deleted urothelial cancer and lung cancer; details: cited from earlier work
[6] = monotherapy expansion, MTAP-deleted urothelial cancer and lung cancer

COc1ccc(-c2c(Nc3ccccn3)[nH]c3c(C4=CCCCC4)c(-c4ccccc4)nn3c2=O)cc1 [AG-270/S095033]
Patients with dose-limiting ≥grade 3 / acute liver injury ([1]; 200 mg BID): two patients
Severity of thrombocytopenia ([1]; 200 mg BID): Higher grade thrombocytopenia
DLT ([1]; 1 patient at 100 mg QD): Grade 2 hypersensitivity reaction
DLT ([1]; 1 patient at 150 mg QD): Grade 3 hyperbilirubinemia and Grade 3 maculo-papular rash
DLT ([1]; 1 patient at 200 mg QD): Grade 3 neutrophil count decreased
Patients who experienced a TEAE of Grade ≥3 ([1]; 40 patients): 67.5%
Patients with AEs leading to permanent treatment discontinuation ([1]; 40 patients): 5.0%
Patients with TRAEs of Grade ≥3 ([1]; 40 patients): 17.5%
Patients with at least one DLT during cycle 1 ([1]; 40 patients): 10%
Patients with fatal SAEs (none related to treatment) ([1]; 40 patients): 5.0%
Patients with serious adverse events (SAEs) regardless of relationship ([1]; 40 patients): 57.5%
Patients with worst post-baseline ECOG score of 2 ([1]; 40 patients): 20.0%
Patients with worst post-baseline ECOG score of 3 ([1]; 40 patients): 2.5%
SAE abdominal pain ([1]; 40 patients): 5.0%
SAE liver injury ([1]; 40 patients): 5.0%
SAE pancreatitis ([1]; 40 patients): 5.0%
SAE sepsis ([1]; 40 patients): 5.0%
SAE tumor pain ([1]; 40 patients): 5.0%
TEAE non-serious blurred vision (not related to treatment) ([1]; 40 patients): 5%
TEAE non-serious supraventricular tachycardia ([1]; 40 patients): 2.5%
TEAE non-serious tachycardia ([1]; 40 patients): 5%
TEAE optic disc hemorrhage (not related to treatment) ([1]; 40 patients): 2.5%
TEAE retinal hemorrhage (not related to treatment) ([1]; 40 patients): 2.5%
TEAE serious atrial fibrillation ([1]; 40 patients): 2.5%
TEAE serious electrocardiogram T wave inversion ([1]; 40 patients): 2.5%
TEAE serious sinus tachycardia ([1]; 40 patients): 2.5%
TRAE blood bilirubin increase, any grade ([1]; 40 patients): 15%
TRAE hyperbilirubinemia, any grade ([1]; 40 patients): 12.5%
TRAE thrombocytopenia, any grade ([1]; 40 patients): 10%
Patients with any TRAE ([1]; All Grades): 28 n (%) and 28 (70.0) n (%)
TRAE Anemia ([1]; All Grades): 4 n (%) and 4 (10.0) n (%)
TRAE Blood bilirubin increased/hyperbilirubinemia ([1]; All Grades): 10 n (%) and 10 (25.0) n (%)
TRAE Diarrhea ([1]; All Grades): 3 (7.5) n (%)
TRAE Fatigue ([1]; All Grades): 10 n (%) and 10 (25.0) n (%)
TRAE Nausea ([1]; All Grades): 3 (7.5) n (%)
TRAE Rash (rash, rash macular, rash maculo-popular) ([1]; All Grades): 6 (15.0) n (%)
TRAE Thrombocytopenia /platelet count decrease ([1]; All Grades): 7 (17.5) n (%)
Patients with any TRAE ([1]; Grade 1): 10 (25.0) n (%)
TRAE Anemia ([1]; Grade 1): 1 (2.5) n (%)
TRAE Blood bilirubin increased/hyperbilirubinemia ([1]; Grade 1): 1 (2.5) n (%)
TRAE Diarrhea ([1]; Grade 1): 2 (5.0) n (%)
TRAE Fatigue ([1]; Grade 1): 3 (7.5) n (%)
TRAE Nausea ([1]; Grade 1): 3 (7.5) n (%)
TRAE Rash (rash, rash macular, rash maculo-popular) ([1]; Grade 1): 3 (7.5) n (%)
TRAE Thrombocytopenia /platelet count decrease ([1]; Grade 1): 2 (5.0) n (%)
Patients with any TRAE ([1]; Grade 2): 11 (27.5) n (%)
TRAE Anemia ([1]; Grade 2): 2 (5.0) n (%)
TRAE Blood bilirubin increased/hyperbilirubinemia ([1]; Grade 2): 6 (15.0) n (%)
TRAE Diarrhea ([1]; Grade 2): 1 (2.5) n (%)
TRAE Fatigue ([1]; Grade 2): 7 (17.5) n (%)
TRAE Nausea ([1]; Grade 2): 0 n (%)
TRAE Rash (rash, rash macular, rash maculo-popular) ([1]; Grade 2): 1 (2.5) n (%)
TRAE Thrombocytopenia /platelet count decrease ([1]; Grade 2): 2 (5.0) n (%)
Patients with any TRAE ([1]; Grade 3): 6 (15.0) n (%)
TRAE Anemia ([1]; Grade 3): 1 (2.5) n (%)
TRAE Blood bilirubin increased/hyperbilirubinemia ([1]; Grade 3): 4 (10.0) n (%)
TRAE Diarrhea ([1]; Grade 3): 0 n (%)
TRAE Fatigue ([1]; Grade 3): 0 n (%)
TRAE Nausea ([1]; Grade 3): 0 n (%)
TRAE Rash (rash, rash macular, rash maculo-popular) ([1]; Grade 3): 2 (5.0) n (%)
TRAE Thrombocytopenia /platelet count decrease ([1]; Grade 3): 3 (7.5) n (%)
Patients with any TRAE ([1]; Grade 4): 1 (2.5) n (%)
TRAE Anemia ([1]; Grade 4): 0 n (%)
TRAE Blood bilirubin increased/hyperbilirubinemia ([1]; Grade 4): 0 n (%)
TRAE Diarrhea ([1]; Grade 4): 0 n (%)
TRAE Fatigue ([1]; Grade 4): 0 n (%)
TRAE Nausea ([1]; Grade 4): 0 n (%)
TRAE Rash (rash, rash macular, rash maculo-popular) ([1]; Grade 4): 0 n (%)
TRAE Thrombocytopenia /platelet count decrease ([1]; Grade 4): 0 n (%)
Treatment-related increases in transaminases ([1]; between the 100 mg and 400 mg dose levels): Low grade (Grade 1–2)
Severity of thrombocytopenia ([1]; doses between 100 and 200 mg QD): largely Grade 1–2
Effect on ECG parameters ([1]; in vivo): no discernable effect
Time to resolution of erythematous rashes after stopping treatment ([1]; in vivo): ≤ 1 week
Patients with PR interval >200 ms ([1]; maximum post-baseline value): 10.0%
Patients with QRS duration >120 ms ([1]; maximum post-baseline value): 7.5%
Patients with QT/QTc interval >450 ms ([1]; maximum post-baseline value): 15.0%
Patients with QT/QTc interval increase from baseline >30 ms ([1]; maximum post-baseline value): 10.0%
Patients with any TEAE ([1]; n=40): 40 N (%)
TEAE Blood bilirubin increased ([1]; n=40): 9 N (%)
TEAE Decreased appetite ([1]; n=40): 8 N (%)
TEAE Diarrhoea ([1]; n=40): 8 N (%)
TEAE Dyspnoea ([1]; n=40): 8 N (%)
TEAE Fatigue ([1]; n=40): 17 N (%)
TEAE Nausea ([1]; n=40): 13 N (%)
≥ Grade 3 TEAE Bilirubin increased ([1]; n=40): 4 N (%)
Treatment-related clinically significant retinopathy ([1]; ophthalmologic examinations at screening and during treatment): No treatment-related events of clinically significant retinopathy were reported
Maximum tolerated dose (MTD) ([1]; oral, 28-day cycles): 200 mg QD
Increases in unconjugated bilirubin ([1]; patients, across doses): Asymptomatic, exposure-dependent and reversible increases in unconjugated bilirubin were observed starting at 100 mg QD
Patients with SD for 4 months or longer ([2]; 40 patients): 12.5%
Disease control rate (CR+PR+SD≥16 weeks) ([2]; 40 patients, 95%–CI 7.3, 32.8): 17.5%
BOR Not evaluable (NE) ([2]; Total (n=40)): 7 n (%)
BOR Partial response (PR) ([2]; Total (n=40)): 2 n (%)
Duration of partial response ([2]; patient, sex cord stromal cell cancer, 100 mg QD): 28 months
Increase of plasma concentrations with dose ([3]; 50 mg to 200 mg): dose-proportional manner from 50 mg to 200 mg
Exposure relative to dose ([3]; 400 mg QD): less than dose proportional
Cmax ([3]; human, plasma, oral, Geometric mean Cmax, range across the dosing cohorts, C1D15): 1710 to 13600 ng/mL
half-life ([3]; human, plasma, oral, Geometric mean accumulation-based (effective) half-life (T½eff), range, C1D15, 50 to 200 mg QD and 200 mg BID): 43 to 99 h
Tmax ([3]; human, plasma, oral, Median Tmax, range across the dosing cohorts, C1D15): 1 to 6 h
half-life ([3]; human, plasma, oral, Median terminal half-life (t½), range across the tested doses): 16 to 38 h
Time at which steady-state was achieved (mean plasma trough concentrations) ([3]; most of the cohorts): ≤ 15 days
Mean reduction from baseline plasma SAM concentration (SAM; C1D15, 400 mg QD): ~ 54%
Decrease of plasma SAM concentration from baseline, range across doses (SAM; C1D15, 50–200 mg QD and 200 mg BID): 65–70%
Change in plasma methionine concentrations (methionine): increases in methionine concentrations in a drug exposure-dependent manner up to 200 mg QD
SDMA reduction after 1 cycle of treatment (SDMA residues): 39%
Retinal finding (mouse): non-reversible retinal atrophy at non-tolerated doses
Effect on cell proliferation [4]: robust decrease in cell proliferation
Effect on SAM levels (MTAP-null tumors; mice bearing MTAP-null tumors): reduce the levels of SAM in both plasma and tumor tissue
Effect on tumor growth (MTAP-null tumors; mice bearing MTAP-null tumors): inhibit tumor growth in a dose- and drug exposure-dependent manner
Reduction in plasma SAM concentration associated with maximum tumor growth inhibition (MTAP-null tumors; preclinical models): 60–80%
Inhibition of UGT1A1 (UGT1A1): inhibit
Inhibition of hepatocyte transporter OATP1B1 (OATP1B1): inhibit

Nc1nc(=O)n(-c2ccccc2Cl)c2nc(C(F)(F)F)ccc12 [IDE397]
Patients achieving a PR ([5]; Phase 2 expansion, squamous NSCLC and bladder cancer): two out of eight patients
Disease control rate [5, 6]: ~ 94%
Overall response rate [5, 6]: ~ 39%
ctDNA molecular response rate [5, 6]: ~ 81%

Source: publication PMC11704051 (Nature Communications, 2025)
